The text below walks through data of ChEMBL document CHEMBL4118234, “Synthesis and biological evaluation of irreversible EGFR tyrosine kinase inhibitors containing pyrido[3,4-d]pyrimidine scaffold” (Bioorg Med Chem, 2018).

The subject of data set [1] is HCC827. Put plainly: Antiproliferative activity against human HCC827 cells harboring EGFR E746 to A750 deletion mutant after 72 hrs by MTT assay. Type of data set: functional, cell-based. To be noted: HCC827, 72 h. In outline: (§1)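 Cells were kept in RPMI-1640 with 10% heat-inactivated FBS, plus 1% of 100 mM sodium pyruvate for HCC827, at 37 °C and 5% CO2. They were seeded at 3000-5000 per well and pre-incubated 24 h. Final compound concentrations were 0.33, 1, 33, 100, 333, 1000, 3333, 10000 nM for 72 h. MTT was added for 4 h, formazan dissolved in DMSO, and OD read at 490 nm. Inhibition ratios were taken against control culture, and IC50 calculated from them. At least three experiments were run in triplicate.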
A general note: Tetrazolium assays rely on reduction of a dye to a coloured formazan, in cell work by metabolically active cells.

The test system of data set [2] is NCI-H1975. Put plainly: Antiproliferative activity against human NCI-H1975 cells harboring EGFR L858R/T790M double mutant after 72 hrs by MTT assay. Type of data set: functional, cell-based. To be noted: NCI-H1975, 72 h. The method in brief: as §1
Another data set has as its system A549. As to the kind of experiment: Cytotoxicity against human A549 cells harboring wild type EGFR assessed as reduction in cell viability after 72 hrs by MTT assay. To be noted: A549, 72 h. Type of data set: cell-based. In outline: as §1
A short description of data set [3]: Solubility of the compound. In kind it is physicochemical.
The target in data set [4] is Epidermal growth factor receptor (Homo sapiens, UniProt P00533). Put plainly: Inhibition of wild type EGFR (unknown origin) using Poly(Glu,Tyr) as substrate after 40 mins by Kinase-Glo luminescence assay. For orientation: Kinase-Glo measures the ATP left after a reaction by luminescence.
Epidermal growth factor receptor (Homo sapiens, UniProt P00533), sequence (P00533 whole entry): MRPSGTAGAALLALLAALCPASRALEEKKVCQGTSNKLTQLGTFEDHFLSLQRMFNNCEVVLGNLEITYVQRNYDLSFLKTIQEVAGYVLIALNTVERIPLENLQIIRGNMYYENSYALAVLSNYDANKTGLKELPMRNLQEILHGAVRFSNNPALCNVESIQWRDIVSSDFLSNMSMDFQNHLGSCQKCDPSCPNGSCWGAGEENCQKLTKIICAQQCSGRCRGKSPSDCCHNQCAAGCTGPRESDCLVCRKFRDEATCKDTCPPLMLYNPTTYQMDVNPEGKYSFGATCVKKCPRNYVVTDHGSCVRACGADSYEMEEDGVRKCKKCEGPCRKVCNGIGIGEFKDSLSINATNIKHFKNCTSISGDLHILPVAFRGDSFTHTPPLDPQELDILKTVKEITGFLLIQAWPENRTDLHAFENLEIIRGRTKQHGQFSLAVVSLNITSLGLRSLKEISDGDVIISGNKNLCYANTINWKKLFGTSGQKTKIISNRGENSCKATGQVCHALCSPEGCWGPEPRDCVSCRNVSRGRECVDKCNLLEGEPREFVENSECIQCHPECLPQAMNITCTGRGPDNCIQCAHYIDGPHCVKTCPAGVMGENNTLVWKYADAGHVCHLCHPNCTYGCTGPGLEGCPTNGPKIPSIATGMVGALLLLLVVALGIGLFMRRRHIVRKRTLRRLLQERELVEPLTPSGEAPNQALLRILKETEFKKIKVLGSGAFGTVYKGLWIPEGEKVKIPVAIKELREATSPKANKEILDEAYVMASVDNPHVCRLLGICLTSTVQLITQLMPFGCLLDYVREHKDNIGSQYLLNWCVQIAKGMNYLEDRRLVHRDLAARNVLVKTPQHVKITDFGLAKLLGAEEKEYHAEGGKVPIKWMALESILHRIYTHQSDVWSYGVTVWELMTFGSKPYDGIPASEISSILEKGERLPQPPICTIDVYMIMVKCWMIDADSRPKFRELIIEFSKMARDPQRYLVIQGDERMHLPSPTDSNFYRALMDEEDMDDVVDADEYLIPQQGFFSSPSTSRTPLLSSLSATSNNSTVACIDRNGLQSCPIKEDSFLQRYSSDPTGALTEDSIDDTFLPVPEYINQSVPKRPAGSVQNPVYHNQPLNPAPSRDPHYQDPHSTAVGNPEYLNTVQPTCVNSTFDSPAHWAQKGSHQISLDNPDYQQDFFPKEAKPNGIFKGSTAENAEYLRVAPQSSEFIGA
In data set [5] the target is Epidermal growth factor receptor (Homo sapiens, UniProt P00533, L858R). Put plainly: Inhibition of EGFR L858R mutant (unknown origin) using Poly(Glu,Tyr) as substrate after 40 mins by Kinase-Glo luminescence assay.
Epidermal growth factor receptor (Homo sapiens, UniProt P00533, L858R), sequence (P00533 25-1210 L858R limits assumed): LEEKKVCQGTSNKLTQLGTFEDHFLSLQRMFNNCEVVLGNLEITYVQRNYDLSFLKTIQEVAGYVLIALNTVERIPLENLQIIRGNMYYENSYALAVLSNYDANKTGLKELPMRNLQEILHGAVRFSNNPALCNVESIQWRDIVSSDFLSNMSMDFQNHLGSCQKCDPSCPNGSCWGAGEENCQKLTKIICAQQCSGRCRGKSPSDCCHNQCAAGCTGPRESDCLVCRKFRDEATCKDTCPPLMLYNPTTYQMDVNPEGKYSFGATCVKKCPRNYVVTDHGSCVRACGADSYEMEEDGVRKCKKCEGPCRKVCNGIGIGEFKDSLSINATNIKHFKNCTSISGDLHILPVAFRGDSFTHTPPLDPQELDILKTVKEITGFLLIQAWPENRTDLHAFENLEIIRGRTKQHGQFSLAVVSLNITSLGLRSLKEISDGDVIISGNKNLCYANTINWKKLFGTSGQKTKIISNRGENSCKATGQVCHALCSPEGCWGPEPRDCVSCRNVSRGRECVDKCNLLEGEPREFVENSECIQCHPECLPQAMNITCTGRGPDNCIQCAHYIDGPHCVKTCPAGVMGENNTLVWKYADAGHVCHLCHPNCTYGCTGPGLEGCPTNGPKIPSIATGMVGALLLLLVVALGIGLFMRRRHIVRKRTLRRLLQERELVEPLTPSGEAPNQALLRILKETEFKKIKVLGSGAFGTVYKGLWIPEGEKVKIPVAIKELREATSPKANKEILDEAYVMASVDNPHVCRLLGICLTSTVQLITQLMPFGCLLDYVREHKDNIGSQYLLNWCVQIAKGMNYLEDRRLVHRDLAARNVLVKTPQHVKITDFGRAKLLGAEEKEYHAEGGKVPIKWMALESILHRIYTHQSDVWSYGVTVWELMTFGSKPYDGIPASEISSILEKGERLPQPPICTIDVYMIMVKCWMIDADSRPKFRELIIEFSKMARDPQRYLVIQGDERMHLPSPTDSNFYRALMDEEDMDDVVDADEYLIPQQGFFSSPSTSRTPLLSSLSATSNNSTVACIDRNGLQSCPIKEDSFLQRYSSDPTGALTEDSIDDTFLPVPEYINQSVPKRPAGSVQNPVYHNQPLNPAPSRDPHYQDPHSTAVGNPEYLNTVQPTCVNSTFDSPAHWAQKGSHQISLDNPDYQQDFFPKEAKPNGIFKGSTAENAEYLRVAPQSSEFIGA
Data set [6] concerns the target Epidermal growth factor receptor (Homo sapiens, UniProt P00533, L858R/T790M). Put plainly: Inhibition of EGFR L858R/T790M double mutant (unknown origin) using Poly(Glu,Tyr) as substrate after 40 mins by Kinase-Glo luminescence assay.
In data set [7] the target is Epidermal growth factor receptor (Homo sapiens, UniProt P00533, C797S/L858R/T790M). Put plainly: Inhibition of EGFR L858R/T790M/C797S triple mutant (unknown origin) using Poly(Glu,Tyr) as substrate after 40 mins by Kinase-Glo luminescence assay.
For data set [8], the system named is Epidermal growth factor receptor (Homo sapiens), P00533 [L858R,T790M,C797S]. As to the kind of experiment: Inhibition of EGFR L858R/T790M/C797S triple mutant (unknown origin) at 500 nM using Poly(Glu,Tyr) as substrate after 40 mins by Kinase-Glo luminescence assay relative to control. The method in brief:
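The reaction ran 40 min at 30 °C in 40 mM Tris pH 7.4, 10 mM MgCl2, 0.1 mg/mL BSA, 1 mM DTT, 10 µM ATP, 25 ng kinase, and 0.2 mg/mL poly(Glu,Tyr); final DMSO was 1%. Remaining ATP was read by Kinase-Glo Plus luminescence. Inhibition was scored relative to no-compound and no-enzyme signals. At least two experiments were run.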

Data set [9] concerns NCI-H1975. Put plainly: Antiproliferative activity against human NCI-H1975 cells harboring EGFR L858R/T790M double mutant at 10 uM after 72 hrs by MTT assay relative to control. Type of data set: functional. The method in brief: as §1
The subject of data set [10] is HCC827. As to the kind of experiment: Antiproliferative activity against human HCC827 cells harboring EGFR E746 to A750 deletion mutant at 10 uM after 72 hrs by MTT assay relative to control. Type of data set: functional. The method in brief:
as §1

For data set [11], the system named is HCC827. As to the kind of experiment: Induction of apoptosis in human HCC827 cells harboring EGFR E746 to A750 deletion mutant assessed as early apoptotic cells at 3 uM after 24 hrs by Annexin V-FITC/propidium iodide staining based flow cytometry (reference value: 1.34 to 1.67%). In kind it is functional. On the technique in general: Flow cytometry measures light scatter and fluorescence of single cells or particles in a stream.

Data set [12] deals with HCC827. Put plainly: Induction of apoptosis in human HCC827 cells harboring EGFR E746 to A750 deletion mutant assessed as late apoptotic cells at 3 uM after 24 hrs by Annexin V-FITC/propidium iodide staining based flow cytometry (reference value: 23.66 to 27.14%). In kind it is functional.

Epidermal growth factor receptor (Homo sapiens), P00533 [L858R,T790M,C797S], sequence (P00533 whole entry T790M/C797S/L858R): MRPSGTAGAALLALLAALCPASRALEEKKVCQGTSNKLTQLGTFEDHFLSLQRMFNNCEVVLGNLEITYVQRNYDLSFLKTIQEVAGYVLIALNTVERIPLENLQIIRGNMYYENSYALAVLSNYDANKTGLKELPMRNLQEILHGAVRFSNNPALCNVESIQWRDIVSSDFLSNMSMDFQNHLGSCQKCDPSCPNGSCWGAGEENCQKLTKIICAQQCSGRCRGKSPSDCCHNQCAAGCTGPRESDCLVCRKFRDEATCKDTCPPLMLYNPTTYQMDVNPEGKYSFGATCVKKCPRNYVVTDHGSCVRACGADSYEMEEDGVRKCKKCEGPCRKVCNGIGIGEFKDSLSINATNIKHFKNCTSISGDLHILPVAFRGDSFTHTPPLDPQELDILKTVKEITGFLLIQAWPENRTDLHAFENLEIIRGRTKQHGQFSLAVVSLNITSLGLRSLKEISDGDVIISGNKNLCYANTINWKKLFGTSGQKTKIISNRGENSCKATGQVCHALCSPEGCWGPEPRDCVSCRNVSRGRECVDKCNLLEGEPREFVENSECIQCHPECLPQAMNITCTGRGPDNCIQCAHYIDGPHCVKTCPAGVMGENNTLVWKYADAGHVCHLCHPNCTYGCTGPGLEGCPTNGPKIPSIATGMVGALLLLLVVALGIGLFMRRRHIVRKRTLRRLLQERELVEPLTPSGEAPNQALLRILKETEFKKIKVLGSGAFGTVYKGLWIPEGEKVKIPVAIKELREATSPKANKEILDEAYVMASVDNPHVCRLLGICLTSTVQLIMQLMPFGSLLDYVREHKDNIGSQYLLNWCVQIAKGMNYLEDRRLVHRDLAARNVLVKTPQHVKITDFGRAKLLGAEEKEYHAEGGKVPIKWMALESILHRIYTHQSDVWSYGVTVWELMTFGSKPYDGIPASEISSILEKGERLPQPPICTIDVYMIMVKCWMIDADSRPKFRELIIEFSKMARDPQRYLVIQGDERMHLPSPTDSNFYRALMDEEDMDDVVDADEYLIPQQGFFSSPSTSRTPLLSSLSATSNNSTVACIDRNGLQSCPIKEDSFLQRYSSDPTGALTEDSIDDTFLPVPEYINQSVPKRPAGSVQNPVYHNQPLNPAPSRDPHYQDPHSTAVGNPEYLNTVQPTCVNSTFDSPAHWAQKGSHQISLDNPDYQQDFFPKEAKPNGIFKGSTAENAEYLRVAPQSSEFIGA
Epidermal growth factor receptor (Homo sapiens, UniProt P00533, L858R/T790M), sequence (P00533 25-1210 T790M/L858R limits assumed): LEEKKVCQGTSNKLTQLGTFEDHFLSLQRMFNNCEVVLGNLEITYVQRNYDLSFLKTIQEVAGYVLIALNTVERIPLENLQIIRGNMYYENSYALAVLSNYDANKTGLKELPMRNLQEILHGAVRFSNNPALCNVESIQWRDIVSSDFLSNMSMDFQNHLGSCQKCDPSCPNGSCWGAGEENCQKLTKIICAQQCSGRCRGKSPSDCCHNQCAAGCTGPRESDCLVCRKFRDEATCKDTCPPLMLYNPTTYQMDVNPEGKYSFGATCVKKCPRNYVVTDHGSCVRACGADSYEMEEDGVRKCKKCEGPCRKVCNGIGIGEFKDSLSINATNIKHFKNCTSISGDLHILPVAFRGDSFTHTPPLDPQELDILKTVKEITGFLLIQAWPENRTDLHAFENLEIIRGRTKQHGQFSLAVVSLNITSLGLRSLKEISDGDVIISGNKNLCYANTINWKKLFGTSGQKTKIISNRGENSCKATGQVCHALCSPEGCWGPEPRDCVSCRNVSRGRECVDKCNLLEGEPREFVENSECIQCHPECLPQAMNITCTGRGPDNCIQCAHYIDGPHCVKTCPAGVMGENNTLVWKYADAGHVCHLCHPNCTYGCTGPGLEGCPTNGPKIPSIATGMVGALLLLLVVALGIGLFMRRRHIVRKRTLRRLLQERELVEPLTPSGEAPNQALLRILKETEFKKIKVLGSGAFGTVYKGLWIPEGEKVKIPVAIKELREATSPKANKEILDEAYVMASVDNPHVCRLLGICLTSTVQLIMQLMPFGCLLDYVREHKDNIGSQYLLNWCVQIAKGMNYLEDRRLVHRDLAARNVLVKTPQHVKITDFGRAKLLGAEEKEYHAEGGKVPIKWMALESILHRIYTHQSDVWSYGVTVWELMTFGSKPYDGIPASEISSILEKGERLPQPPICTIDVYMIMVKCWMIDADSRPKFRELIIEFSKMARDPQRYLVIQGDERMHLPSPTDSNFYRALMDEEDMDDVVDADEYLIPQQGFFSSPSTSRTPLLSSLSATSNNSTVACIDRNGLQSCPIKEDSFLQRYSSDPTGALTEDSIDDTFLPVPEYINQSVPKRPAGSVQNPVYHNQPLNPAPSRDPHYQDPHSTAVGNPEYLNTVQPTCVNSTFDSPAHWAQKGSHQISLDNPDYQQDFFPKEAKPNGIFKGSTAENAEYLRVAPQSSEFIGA

For `C=CC(=O)N[C@H]1CCCN(c2nc(Nc3ccccc3)nc3cnc(Nc4ccc(N5CCN(C)CC5)cn4)cc23)C1`, the IC50 in the data set on HCC827 [1] worked out at 73 nM; with NCI-H1975 [2], 1400 nM; with A549, 810 nM; in [4], 12 nM; in [5], 14.2 nM; in data set [6] it was 361 nM. The compound also registered an IC50 in [7] of over 500 nM. The solubility entry in [3] is given as “Soluble”. The compound further gave an inhibition in data set [8] of under 50%.

On to `C=CC(=O)N[C@@H]1CCN(c2ncnc3cnc(Nc4ccc(N5CCN(C)CC5)cn4)cc23)C1`, for which the IC50 with HCC827 [1] was 3520 nM; with NCI-H1975 [2], over 10000 nM. In addition, in the data set on NCI-H1975 [9], the Activity is given as under 50%.

As for `C=CC(=O)Nc1cccc(Nc2cc3c(N4CCCC4)nc(Nc4ccccc4)nc3cn2)n1`, the IC50 in the data set on HCC827 [1] was over 10000 nM. The same compound registered an Activity in the data set with HCC827 [10] of under 50%. The solubility entry in data set [3] is “Insoluble”.

Consider `C=CC(=O)N1CC[C@@H](Nc2nc(Nc3ccccc3)nc3cnc(Nc4ccc(N5CCN(C)CC5)cn4)cc23)C1`, for which the IC50 in the data set on HCC827 [1] was determined as 170 nM; with NCI-H1975 [2], 440 nM; in the data set on A549, 650 nM; in data set [4], 3.3 nM; in data set [5], 4.6 nM; in data set [6], 106 nM. Moreover, the IC50 in data set [7] is over 500 nM. For the same compound, the solubility entry in data set [3] is recorded as “Soluble”. In addition, the inhibition in [8] was under 50%.

Compound `C=CC(=O)Nc1cccc(Nc2cc3c(N4CCCC4)nc(OCC4CCOCC4)nc3cn2)n1` yielded an IC50 in the data set on HCC827 [1] of 8700 nM. The solubility result in [3] is “Insoluble”.

Compound `C=CC(=O)Nc1cccc(Nc2cc3c(N4CCCC4)nc(Nc4cccc(F)c4)nc3cn2)n1` showed an IC50 with HCC827 [1] of over 10000 nM. Moreover, the Activity in the data set on HCC827 [10] is on record as under 50%. Besides, the solubility entry in data set [3] is on record as “Insoluble”.

`C=CC(=O)N[C@H]1CCN(c2nc(Nc3ccccc3)nc3cnc(Nc4ccc(N5CCN(C)CC5)cn4)cc23)C1`: the IC50 stood at 69 nM with HCC827 [1]; 850 nM in the data set on NCI-H1975 [2]; 640 nM with A549; 1.5 nM in data set [4]; 3.2 nM in [5]; 26.5 nM in [6]. In data set [7], this compound gave an IC50 of 285 nM. For the same compound, the solubility entry in data set [3] is “Soluble”.

Turning to `C=CC(=O)N[C@@H]1CCCN(c2nc(Nc3ccccc3)nc3cnc(Nc4ccc(N5CCN(C)CC5)cn4)cc23)C1`, the half-maximal inhibitory concentration (IC50) came to 54 nM in the data set on HCC827 [1]; 1750 nM with NCI-H1975 [2]; 810 nM with A549; 5.4 nM in [4]; 6.5 nM in [5]; 164 nM in [6]. This compound came in with an IC50 in data set [7] of over 500 nM. Also, in data set [3], the solubility entry was “Soluble”. Besides, in [8], the inhibition was under 50%.

Regarding `C=CC(=O)N[C@@H]1CCN(c2ncnc3cnc(Nc4ccc(OCCOC)cc4OC)cc23)C1`, the IC50 in the data set on HCC827 [1] is over 10000 nM. This compound displayed an Activity in the data set with HCC827 [10] of under 50%.

`C=CC(=O)Nc1cccc(Nc2cc3c(N4CCCC4)nc(OCc4ccccc4)nc3cn2)n1`: the IC50 with HCC827 [1] was over 10000 nM. Further, the solubility result in data set [3] is on record as “Insoluble”.

The compound `C=CC(=O)Nc1cccc(Nc2cc3c(N4CCCC4)nc(OC4CCOCC4)nc3cn2)n1` showed an IC50 in the data set with HCC827 [1] of 2740 nM. Besides, the solubility result in data set [3] is “Insoluble”.

`C=CC(=O)Nc1cc(Nc2nccc(-c3cn(C)c4ccccc34)n2)c(OC)cc1N(C)CCN(C)C` [OSIMERTINIB]: the figures for the IC50 in the data set on HCC827 [1], in the data set with NCI-H1975 [2] and in the data set on A549 were 27 nM, […] and 530 nM, respectively. Besides, the Activity in the data set on HCC827 [11] stood at 8.28%; in the data set with HCC827 [12], 68.1%.

Turning to `C=CC(=O)N1CC[C@H](Nc2nc(Nc3ccccc3)nc3cnc(Nc4ccc(N5CCN(C)CC5)cn4)cc23)C1`, the 50% inhibitory concentration (IC50) was found to be 270 nM in the data set with HCC827 [1]; 860 nM in the data set on NCI-H1975 [2]; 1670 nM with A549; 9.9 nM in data set [4]; 10.8 nM in [5]; 238 nM in data set [6]. This compound also gave an IC50 in [7] of over 500 nM. For the same compound, the solubility entry in data set [3] is listed as “Soluble”. Further, the inhibition in data set [8] was under 50%.

As to `C=CC(=O)Nc1cccc(Nc2cc3c(N4CCCC4)nc(OCc4ccc(F)cc4)nc3cn2)n1`, the IC50 in the data set with HCC827 [1] is over 10000 nM. In [3], the solubility entry was “Insoluble”.

On to `C=CC(=O)N[C@@H]1CCN(c2ncnc3cnc(Nc4ccc(OCCN(C)C)cc4OC)cc23)C1`, for which the IC50 with HCC827 [1] is over 10000 nM. The same compound came in with an Activity in the data set on HCC827 [10] of under 50%.

As to `C=CC(=O)N[C@@H]1CCN(c2nc(Nc3ccccc3)nc3cnc(Nc4ccc(N5CCN(C)CC5)cn4)cc23)C1`, the IC50 in the data set with HCC827 [1] was 20 nM; in the data set on NCI-H1975 [2] it was 1440 nM; in the data set on A549, 1190 nM; in data set [4], 2.7 nM; in data set [5], 4.7 nM; in data set [6] it was 36.6 nM. The solubility result in data set [3] is recorded as “Soluble”.

For `C=CC(=O)Nc1cccc(Nc2cc3c(N4CCCC4)nc(OCC4CCCCC4)nc3cn2)n1`, in the data set with HCC827 [1], the IC50 was over 10000 nM. Moreover, in data set [3], the solubility entry was “Insoluble”.

For the compound `C=CC(=O)N[C@@H]1CCN(c2ncnc3cnc(Nc4ccc(N5CCN(C)CC5)cc4OC)cc23)C1`, in the data set on HCC827 [1], the IC50 was over 10000 nM. For the same compound, the Activity with HCC827 [10] is under 50%.

Broadly, the IC50 is the concentration at which inhibition is half-maximal. In general, inhibition refers to the relative decrease from the control value, in per cent. Read a high inhibition as strong suppression.
